# Bioassay records deposited in PubChem BioAssay by Broad Institute.
# Glyco luc inh = increase of ERlucT glycosylation luciferase signal, primary screen, N-linked glycosylation inhibitor project, D54 ERlucT cells, luminescence, set 2; reporter increase, % at 12.5 µM; D54 ERlucT glycosylation luciferase reporter, 24 h; percent of 100 nM tunicamycin response; 0.23% of 360,000 active; AID 588692, 2011;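 active means mean luciferase reporter signal, scaled so untreated is 0 and the glycosylation-blocking control 100, at or above a set limit in every replicate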;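 further: luciferase carries N-glycosylation sites so blocking glycosylation raises the light; 0% = median of neutral control wells and 100% = median of 100 nM tunicamycin wells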
# CDK5 p35 inh = inhibitors of human CDK5/p35 kinase, primary screen, biochemical, single concentration. Recombinant CDK5/p35, ADP-Glo luminescence, 60 min. inhibition, % at 10 µM. 0.01% of 330,000 active. Cyclin-dependent kinase 5 (Homo sapiens) + Cyclin-dependent kinase 5 activator 1 (Homo …;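 active means highest replicate inhibition of at least 50% and at least 75% of replicates reaching 50%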;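 further: plate controls were DMSO neutral control for no effect and GW8510 at 10 µM for full effect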
# Target sequence (Q00535 whole entry, looked up): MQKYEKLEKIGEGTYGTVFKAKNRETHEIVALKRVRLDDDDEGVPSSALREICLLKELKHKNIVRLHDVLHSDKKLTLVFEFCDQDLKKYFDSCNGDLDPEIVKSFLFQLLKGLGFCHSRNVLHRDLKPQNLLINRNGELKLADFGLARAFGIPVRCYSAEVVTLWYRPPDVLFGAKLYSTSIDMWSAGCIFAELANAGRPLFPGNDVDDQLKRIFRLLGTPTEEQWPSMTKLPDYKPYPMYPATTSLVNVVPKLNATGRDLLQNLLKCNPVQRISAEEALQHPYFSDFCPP
# Target sequence (Q15078 whole entry, looked up): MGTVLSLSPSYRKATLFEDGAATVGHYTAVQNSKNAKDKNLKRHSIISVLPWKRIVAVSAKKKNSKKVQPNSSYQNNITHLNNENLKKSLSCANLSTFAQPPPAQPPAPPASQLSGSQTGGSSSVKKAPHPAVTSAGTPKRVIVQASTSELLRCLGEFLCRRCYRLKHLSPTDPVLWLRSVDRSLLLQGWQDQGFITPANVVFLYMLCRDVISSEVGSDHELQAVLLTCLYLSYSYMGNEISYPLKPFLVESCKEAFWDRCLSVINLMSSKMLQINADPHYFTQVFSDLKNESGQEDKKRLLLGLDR
# CAL PDZ FP-1 = untagged CAL PDZ binding inhibitors, primary screen, biochemical, fluorescence polarization, HTS | Golgi-associated PDZ and coiled-coil motif-containing protein (Homo sapiens), Q9HD26 | purified CAL PDZ, TMR-peptide fluorescence polarization, 1 h | inhibition, % at 24.9 µM | 0.92% of 300,000 active;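 active means mean inhibition of at least 30% with at least half of replicates also reaching 30%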;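 further: 0% = DMSO neutral control and 100% = excess unlabeled competitor peptide PRC23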
# Vif inh = HIV Vif self-association inhibitors, primary screen, imaging, HEK293T, single point | HEK293T cells, Vif self-association by quenched fluorescence, 24 h | inhibition, % at 7.49 µM | 0.35% of 340,000 active | AID 602346, 2012; in the data active means inhibition above about 50%, passing the limit was not always enough
# PvdQ inh = P. aeruginosa PvdQ acylase inhibitors, primary screen, biochemical, fluorescence, plate reader and imaging, single point. PvdQ acylase [Pseudomonas aeruginosa LESB58]. purified PvdQ acylase. inhibition, % at 10 µM. 0.063% of 340,000 active. AID 488965, 2010; in the data active means inhibition above about 30%, passing the limit was not always enough;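 further: 0% = vehicle neutral wells and 100% = reference inhibitor wells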
# CAL PDZ FP-2 = CAL PDZ peptide-binding inhibitors, primary screen, biochemical, fluorescence polarization, Cer-tagged CAL PDZ, HTS; Golgi-associated PDZ and coiled-coil motif-containing protein (Homo sapiens), Q9HD26; purified CAL PDZ, TMR-peptide fluorescence polarization, 1 h; inhibition, % at 20 µM; 0.02% of 330,000 active; AID 504414, 2011;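 active means highest replicate inhibition of at least 40%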;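 further: plate controls were DMSO neutral control wells for no effect and unlabeled competitor peptide control wells for full effect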
#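 Material: tagged CAL PDZ protein CerCALP, purified; buffer or medium: sodium phosphate/NaCl buffer pH 7.4 with TCEP, IgG, Thesit; also added: fluorescent TMR peptide probe; schedule: 1 h incubation at room temperature before polarization reading; technique: fluorescence polarization from S- and P-plane intensities, G-factor corrected; control set: unlabelled peptide and DMSO controls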
# Active calls of the source: *; ? = inconclusive; / = not tested or not shown. Shown are actives, neighbours in structure and some others; about 1.4% of the full set was active somewhere.
SMILES,Glyco luc inh,CDK5 p35 inh,CAL PDZ FP-1,Vif inh,PvdQ inh,CAL PDZ FP-2
O=C(NCc1ccccc1)c1ncn[nH]1,0,1,112*,-8,-3,0
COc1cccc(CN2CC(C(=O)NCCc3ccccc3C(F)(F)F)CCC2=O)c1 (stereo unspecified),-2,-2,57*,2,-3,-1
COC[C@@H]1CCCN1[C@@H]1CS(=O)(=O)N[C@H]1COCc1ccccc1,0,/,/,/,/,/
Cc1ccc(C(CC(=O)O)NC(=O)c2ccc(S(=O)(=O)N3CC(C)OC(C)C3)cc2)cc1 (stereo unspecified),3,-3,-4,23,0,-3
Cc1ccc2c(c1)[C@H]1[C@H](CO2)[C@H](c2ccccc2)[C@]2(C)C(=O)Nc3cc(F)ccc3C(=O)N12,9,1,-1,-4,-7,-2
CCc1ccc(C(=O)NNC(=O)c2n[nH]c(=O)c3ccccc23)cc1,1,1,-3,12,-4,0
Cc1nn(CC(=O)N2CCc3ccccc3C2)c(C)c1[N+](=O)[O-],2,0,-4,/,0,-1
Cc1ccc(C(=O)OCn2ncc(Cl)c(Cl)c2=O)cc1,-24,1,0,50*,3,-1
OCCN=c1cc(-c2ccccc2)oc2ccc(Cl)cc12,50*,0,-3,-20,9,/
Cc1cc(NC(=O)NC2(C(F)(F)F)Oc3ccc(Cl)cc3O2)no1 (stereo unspecified),-10,0,-5,105*,1,0
COc1ccc(CCNC(=O)CN2C(=O)NC(c3ccccc3)(c3ccccc3)C2=O)cc1,1,-1,-2,7,7,1
C=CS(=O)(=O)c1c2cc(OC)ccc2nc2ccc(OC)cc12,53*,2,1,1,-20,-2
COc1ccc(C(=O)NC(C)c2ccc(-n3ccnc3)cc2)cc1S(=O)(=O)N1CCOCC1 (stereo unspecified),-1,1,-4,-1,8,-2
Cc1ccc(S(=O)(=O)CC(=O)Nc2nnc(C(C)C)s2)cc1,0,-1,-8,58*,-4,-2
Cc1c(C(=O)N2CCN(S(=O)(=O)c3ccccc3)CC2)oc2ccc(Br)cc12,-5,0,32*,15,-13,-2
Clc1cccc2c1CCN(Cc1nc(-c3cnccn3)no1)C2,6,-2,56*,-3,-13,/
Cc1ccc(S(=O)(=O)N2CC(O)C[C@H]2C(=O)OCC(=O)N2CCN(c3ccc(F)cc3)CC2)cc1C (stereo partly specified),0,0,-1,-29,-5,-1
COc1ccc2c(c1)OC[C@H]1[C@H]2N2C(=O)c3cc(C)ccc3NC(=O)[C@@]2(C)[C@H]1c1ccccc1,39*,1,-2,-6,-6,1
O=[N+]([O-])c1ccc(N=Nc2c(O)[nH]c3ccc(F)cc23)cc1,12,2,42*,-6,-12,/
CCOC(=O)C(CC)c1cc2n(c(=O)c1C#N)CCC21OCCO1 (stereo unspecified),3,/,/,-2,/,/
C[C@H]1CN([C@@H](C)CO)C(=O)Cc2cc(NC(=O)CCC(F)(F)F)ccc2O[C@H]1CN(C)S(C)(=O)=O,0,-1,-2,13,-4,0
O=C(N/N=C/c1ccccn1)c1cc(-c2ccncc2)nc2ccccc12,41*,-1,-2,0,-10,-8
CCCn1c(=O)[nH]c(=O)c2c1nc(-c1cc([N+](=O)[O-])ccc1Cl)n2CCOC,0,-1,-7,65*,-12,-2
CC(C)CCNC(=O)CCc1nnc(COc2ccccc2)o1,1,0,-2,86*,19,-2
CC(C)c1ccc(NC2=CC(=O)CC(C)(C)C2)cc1,0,1,5,-3,10,-1
SMILES,Glyco luc inh,CDK5 p35 inh,CAL PDZ FP-1,Vif inh,PvdQ inh,CAL PDZ FP-2
CN1C(=O)OC(C)(C)C1=O,-2,0,-1,?,-3,0
COCCCN(C(=O)CCOc1ccc(C)cc1)c1c(N)n(Cc2ccccc2)c(=O)[nH]c1=O,-1,0,-6,-6,-1,-1
COCCNC(=S)N(CCO)Cc1cc2cc3c(cc2[nH]c1=O)OCO3,2,-2,82*,4,-8,/
COc1ccc(CNc2nc3nc(-c4ccccc4)cc(=O)n3[nH]2)cc1OC,1,1,40*,1,-17,-1
O=C(N/N=C\C=C\c1ccc([N+](=O)[O-])o1)c1cccs1,41*,3,3,1,-9,0
O=C(O)C1CC=CCC1C(=O)NCCCCc1ccccc1 (stereo unspecified),1,1,82*,-4,-10,-1
COc1ccc(CN2CCC(Oc3cc(C(=O)NC4CC4)ccc3OC)CC2)c(O)c1,0,1,-4,6,-2,-4
COc1ccc2c(C)c(Cl)c(=O)oc2c1,-1,-1,1,53*,-10,-3
O=C(Nc1ccc(F)c(Cl)c1)c1csc([C@@H]2C[C@H](O)[C@@H](CO)O2)n1,0,/,/,-4,/,/
Cn1c(=O)n(C)c2cc(NS(=O)(=O)c3ccc4c(c3)CCCC4)ccc21,37*,-1,/,-8,7,-1
O=C(Nc1cccc(C(=O)O)c1)/C(=C\c1ccc(F)cc1)NC(=O)c1ccco1,4,0,-7,64*,-6,-3
CC(C)(C)c1ccc(C(=O)NNc2cc(N3CCCCC3)nc(N3CCCCC3)n2)cc1,-6,2,-4,3,-3,-1
Cc1cc(NC(=O)Nc2ccc(F)c(Cl)c2)no1,-2,1,/,-15,44*,-9
Cn1nnnc1Sc1ncnc2scc(-c3ccc(Cl)cc3)c12,-13,-2,-2,149*,-1,-1
COc1cccc(NC(=S)N2CCN(S(C)(=O)=O)CC2)c1,-1,-1,7,7,-12,-2
O=C(COC(=O)Cc1c(F)cccc1Cl)NNC(=O)c1ccccc1,1,-4,1,-1,-16,0
O=C(Nc1ccc(N2CCCC2)c(Cl)c1)c1ccc([N+](=O)[O-])o1,46*,0,4,22,17,0
CC(C)NC(=O)NC(=O)CSc1ccc(S(=O)(=O)N2CCOCC2)cn1,1,-1,-1,0,8,-2
CCOc1ccc(NC(=O)CN2CCN(CC(=O)Nc3ccccc3OC)CC2)cc1,-3,0,123*,-1,-17,/
Cc1cccc(N(O)C(=O)Nc2cccc(Cl)c2)c1,0,1,31*,-3,-37,-1
CN1CCN(C(c2ccc(Br)cc2)c2cc(Cl)c3cccnc3c2O)CC1 (stereo unspecified),37*,3,-2,20,-13,-1
